Data from ChEMBL document CHEMBL3784976 (J Med Chem, 2016).
The source made the active and inactive calls. The rule behind the calls is not given here.

Experiments:
[1] = species: Rattus norvegicus; experiment: Antagonist activity at rat TRPV3 assessed as inhibition of 2-APB-induced Ca2+ influx up to 10 uM preincubated for 2.5 mins followed by 2-APB addition measured for 1 min by luminescence assay
[2] = Half life in rat at 0.5 mg/kg, iv administered as single dose; format: ADME, organism-based; conditions: in vivo
Outline: (§1)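 Single intravenous dose of 0.5 mg/kg given to rats, formulated in 100% DMSO.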

[3] = target: Histamine H1 receptor (Homo sapiens) (UniProt P35367); experiment: Displacement of [3H]pyrilamine from human recombinant histamine H1 receptor expressed in HEK293 cells assessed as remaining radioligand binding at 10 uM after 60 mins by scintillation counting method relative to control; format: cell-based
[4] = target: 5-hydroxytryptamine receptor 6 (Homo sapiens) (UniProt P50406); experiment: Displacement of [3H]LSD from human recombinant 5HT6 receptor expressed in CHO cells assessed as remaining radioligand binding at 10 uM after 120 mins by scintillation counting method relative to control; format: cell-based
[5] = Tmax in rat at 30 mg/kg, po; format: ADME, organism-based; conditions: in vivo
Outline: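 Rats dosed orally at 30 mg/kg, or 10 mg/kg for one analogue, in 1% Tween 80/2% HPMC/97% water with methanesulfonic acid, pH 2.2.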

[6] = Apparent permeability from apical to basolateral side in MDCK cells expressing control vector after 120 mins by LC-MS/MS analysis; format: ADME, cell-based, Canis lupus familiaris; conditions: dog
[7] = target: Transient receptor potential cation channel subfamily V member 4 (Homo sapiens) (UniProt Q9HBA0); experiment: Antagonist activity at human TRPV4 expressed in tetracycline-inducible T-REx expression system transfected CHO cells assessed as inhibition of 4alpha-PDD-induced Ca2+ influx up to 10 uM preincubated for 2.5 mins followed by 4alpha-PDD addition measured for 1 min by luminescence assay; format: cell-based
[8] = target: T1, Transient receptor potential cation channel subfamily A member 1 (Rattus norvegicus, UniProt Q6RI86); experiment: Antagonist activity at rat TRPA1 expressed in tetracycline-inducible T-REx expression system transfected CHO cells assessed as inhibition of AITC-induced 45Ca2+ uptake preincubated for 1 min followed by AITC addition measured after 12 mins; format: cell-based
[9] = test system: MDR1 (human); experiment: Efflux ratio of apparent permeability from basolateral to apical side over apical to basolateral side in MDCK cells expressing human MDR1 after 120 mins by LC-MS/MS analysis; format: ADME, cell-based, Canis lupus familiaris; conditions: dog
Outline: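 Efflux ratio taken as Papp B→A / Papp A→B, measured in MDR1-transfected MDCK cells against MDCK vector-control cells.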

[10] = Ratio of unbound plasma concentration in Harlan Sprague-Dawley rat model of AITC-induced flinching at 1 mg/kg, po to IC50 for rat TRPA1 expressed in tetracycline-inducible T-REx expression system transfected CHO cells by 45Ca2+ uptake assay; format: ADME, organism-based; conditions: in vivo
Outline: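 Rats dosed orally at 1, 3, 10 or 30 mg/kg in 2% HPMC/1% Tween-80 vehicle. After 1 h, unbound plasma concentration measured (n = 8 per dose), intraplantar AITC (0.1%) given and flinching scored over the first minute. Unbound concentration divided by in vitro rat TRPA1 45Ca2+ IC50.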

[11] = target: T1, Transient receptor potential cation channel subfamily A member 1; experiment: Antagonist activity at rat TRPA1 expressed in tetracycline-inducible T-REx expression system transfected CHO cells assessed as inhibition of hypo osmolarity buffer-induced 45Ca2+ uptake preincubated for 10 mins followed by hypo osmolarity buffer addition measured after 3 mins by TopCount microplate scintillator counting method; format: cell-based
Outline: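 Compound given 10 min at RT in Ham's F12/15 mM HEPES/0.1% BSA, final 2.0 nM–40 μM (1:3 steps); then hypo-osmolar buffer (final 100 mOsmol) with 45Ca2+ (final 10 μCi/mL), 3 min at RT. Cells washed three times in PBS/0.1 mg/mL BSA, then scintillation counted. Hypotonic uptake = 100%, 300 mOsmol/L buffer = 0%. POC fitted to a four-parameter curve for IC50.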

[12] = target: Cholecystokinin receptor type A (Homo sapiens) (UniProt P32238); experiment: Displacement of [125I]CCK-8s from human recombinant CCK1 receptor expressed in CHO cells assessed as remaining radioligand binding at 10 uM after 60 mins by scintillation counting method relative to control; format: cell-based
[13] = test system: Rattus norvegicus; experiment: In vivo inhibition of TRPA1 in Harlan Sprague-Dawley rat model of AITC-induced flinching assessed as unbound plasma concentration based IC90; format: functional
Outline: (§2)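 Rats were given vehicle (2% HPMC/1% Tween-80) or compound orally at 1, 3, 10 or 30 mg/kg. After 1 h, 0.1% AITC was injected into one left ventral hind paw, and nocifensive flinching was recorded over the first minute. Unbound plasma concentration was measured at 1 h, n = 8 per dose. In vivo IC50/IC90 came from the exposure–response relationship across individual animals.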

[14] = Clearance in rat at 0.5 mg/kg, iv as single dose; format: ADME, organism-based; conditions: in vivo
[15] = target: Sodium-dependent dopamine transporter (Homo sapiens) (UniProt Q01959); experiment: Displacement of [3H]BTCP from human recombinant dopamine transporter expressed in CHO cells assessed as remaining radioligand binding at 10 uM after 120 mins by scintillation counting method relative to control; format: cell-based
[16] = target: Transient receptor potential cation channel subfamily V member 1 (Homo sapiens, UniProt Q8NER1); experiment: Antagonist activity at human TRPV1 expressed in CHO cells assessed as inhibition of capsaicin-induced Ca2+ influx up to 10 uM preincubated for 2.5 mins followed by capsaicin addition measured for 1 min by luminescence assay; format: cell-based
[17] = target: T1, Transient receptor potential cation channel subfamily A member 1; experiment: Antagonist activity at rat TRPA1 expressed in tetracycline-inducible T-REx expression system transfected CHO cells assessed as inhibition of AITC-induced Ca2+ influx preincubated for 2 mins followed by AITC addition measured for 2 mins by Fluo-4 dye based FLIPR assay; format: cell-based
[18] = target: C-X-C chemokine receptor type 2 (Homo sapiens) (UniProt P25025); experiment: Displacement of [125I]IL-8 from human recombinant CXCR2 expressed in HEK293 cells assessed as remaining radioligand binding at 10 uM after 60 mins by scintillation counting method relative to control; format: cell-based
[19] = target: Muscarinic acetylcholine receptor M1 (Homo sapiens) (UniProt P11229); experiment: Displacement of [3H]pirenzepine from human recombinant muscarinic M1 receptor expressed in CHO cells assessed as remaining radioligand binding at 10 uM after 60 mins by scintillation counting method relative to control; format: cell-based
[20] = species: Homo sapiens; experiment: Binding affinity to human delta 2-type opioid receptor assessed as remaining radioligand binding at 10 uM by radioligand displacement assay relative to control
[21] = test system: Rattus norvegicus; experiment: In vivo inhibition of TRPA1 in Harlan Sprague-Dawley rat model of AITC-induced flinching assessed as unbound plasma concentration based IC50; format: functional, organism-based; outline: as §2
[22] = target: Mu-type opioid receptor (Homo sapiens) (UniProt P35372); experiment: Displacement of [3H]DAMGO from human recombinant mu opioid receptor expressed in HEK293 cells assessed as remaining radioligand binding at 10 uM after 120 mins by scintillation counting method relative to control; format: cell-based
[23] = target: Kappa-type opioid receptor (Rattus norvegicus) (UniProt P34975); experiment: Displacement of [3H]U-69593 from rat recombinant kappa opioid receptor expressed in CHO cells assessed as remaining radioligand binding at 10 uM after 60 mins by scintillation counting method relative to control; format: cell-based
[24] = species: Rattus norvegicus; experiment: Displacement of [3H]diltiazem from L-type calcium channel diltiazem binding site in rat cerebral cortex assessed as remaining radioligand binding at 10 uM after 120 mins by scintillation counting method relative to control; format: tissue-based
[25] = test system: Rattus norvegicus; experiment: Unbound clearance in rat at 0.5 mg/kg, iv as single dose; format: ADME, organism-based; conditions: in vivo; outline: as §1

T1 sequence (Q6RI86 whole entry): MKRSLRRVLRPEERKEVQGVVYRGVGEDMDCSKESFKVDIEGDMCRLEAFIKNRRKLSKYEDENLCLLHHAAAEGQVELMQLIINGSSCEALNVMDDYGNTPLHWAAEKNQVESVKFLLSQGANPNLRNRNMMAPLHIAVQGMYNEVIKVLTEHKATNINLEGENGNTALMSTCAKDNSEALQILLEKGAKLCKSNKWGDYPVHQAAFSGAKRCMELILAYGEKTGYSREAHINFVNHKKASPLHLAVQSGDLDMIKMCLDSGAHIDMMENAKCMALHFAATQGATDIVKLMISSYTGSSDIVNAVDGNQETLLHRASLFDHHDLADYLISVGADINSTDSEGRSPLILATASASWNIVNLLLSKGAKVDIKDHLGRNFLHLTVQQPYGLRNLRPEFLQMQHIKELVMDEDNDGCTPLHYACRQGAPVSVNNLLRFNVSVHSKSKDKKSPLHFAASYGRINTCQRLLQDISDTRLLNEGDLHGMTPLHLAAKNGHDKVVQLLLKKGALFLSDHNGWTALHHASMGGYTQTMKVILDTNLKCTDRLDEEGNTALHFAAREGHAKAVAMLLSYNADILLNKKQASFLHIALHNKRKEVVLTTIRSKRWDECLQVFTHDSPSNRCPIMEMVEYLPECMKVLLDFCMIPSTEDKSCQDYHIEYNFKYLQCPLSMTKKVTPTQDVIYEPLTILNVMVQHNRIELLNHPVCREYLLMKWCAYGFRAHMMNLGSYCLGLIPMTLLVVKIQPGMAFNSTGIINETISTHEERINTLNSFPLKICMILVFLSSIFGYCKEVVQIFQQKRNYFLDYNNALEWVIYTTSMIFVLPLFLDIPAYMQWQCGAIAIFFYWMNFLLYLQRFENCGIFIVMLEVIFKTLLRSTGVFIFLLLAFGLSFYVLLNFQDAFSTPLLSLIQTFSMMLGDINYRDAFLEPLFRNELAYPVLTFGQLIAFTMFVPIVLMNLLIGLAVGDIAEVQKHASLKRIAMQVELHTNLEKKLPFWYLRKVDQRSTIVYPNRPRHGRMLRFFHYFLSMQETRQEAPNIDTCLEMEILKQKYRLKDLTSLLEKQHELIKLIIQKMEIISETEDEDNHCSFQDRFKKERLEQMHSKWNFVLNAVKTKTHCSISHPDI
Transient receptor potential cation channel subfamily V member 1, sequence (Q8NER1 whole entry): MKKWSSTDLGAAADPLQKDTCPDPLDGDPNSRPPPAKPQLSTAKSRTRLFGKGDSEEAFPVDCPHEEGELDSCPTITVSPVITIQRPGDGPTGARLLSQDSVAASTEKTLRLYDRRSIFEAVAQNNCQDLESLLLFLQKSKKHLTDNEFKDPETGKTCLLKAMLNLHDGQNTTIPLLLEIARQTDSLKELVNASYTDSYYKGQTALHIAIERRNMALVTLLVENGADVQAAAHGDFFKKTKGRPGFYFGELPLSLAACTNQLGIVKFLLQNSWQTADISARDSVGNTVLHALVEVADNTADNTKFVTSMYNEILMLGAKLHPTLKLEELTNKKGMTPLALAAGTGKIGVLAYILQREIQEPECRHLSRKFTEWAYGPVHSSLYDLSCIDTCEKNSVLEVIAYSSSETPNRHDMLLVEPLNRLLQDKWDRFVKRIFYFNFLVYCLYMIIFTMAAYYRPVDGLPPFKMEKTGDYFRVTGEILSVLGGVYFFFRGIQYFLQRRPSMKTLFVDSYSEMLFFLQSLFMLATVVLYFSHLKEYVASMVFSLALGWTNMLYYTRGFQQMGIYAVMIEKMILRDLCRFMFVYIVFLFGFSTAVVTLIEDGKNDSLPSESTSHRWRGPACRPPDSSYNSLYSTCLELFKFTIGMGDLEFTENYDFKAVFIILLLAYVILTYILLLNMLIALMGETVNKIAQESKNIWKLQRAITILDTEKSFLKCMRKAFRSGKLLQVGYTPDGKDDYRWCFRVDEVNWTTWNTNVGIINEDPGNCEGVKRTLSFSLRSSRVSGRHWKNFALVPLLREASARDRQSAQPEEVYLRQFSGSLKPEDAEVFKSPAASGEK
Kappa-type opioid receptor (Rattus norvegicus), sequence (P34975 whole entry): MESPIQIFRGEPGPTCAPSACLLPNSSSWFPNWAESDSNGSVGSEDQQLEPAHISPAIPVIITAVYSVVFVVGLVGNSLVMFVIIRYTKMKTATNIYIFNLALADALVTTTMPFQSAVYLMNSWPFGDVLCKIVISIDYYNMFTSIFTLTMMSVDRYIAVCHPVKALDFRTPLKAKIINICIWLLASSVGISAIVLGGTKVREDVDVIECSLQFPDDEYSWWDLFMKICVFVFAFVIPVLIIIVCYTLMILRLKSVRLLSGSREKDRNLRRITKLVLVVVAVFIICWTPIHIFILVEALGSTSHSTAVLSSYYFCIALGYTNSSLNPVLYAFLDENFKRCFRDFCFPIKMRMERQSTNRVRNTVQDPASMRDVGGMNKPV
Cholecystokinin receptor type A (Homo sapiens), sequence (P32238 whole entry): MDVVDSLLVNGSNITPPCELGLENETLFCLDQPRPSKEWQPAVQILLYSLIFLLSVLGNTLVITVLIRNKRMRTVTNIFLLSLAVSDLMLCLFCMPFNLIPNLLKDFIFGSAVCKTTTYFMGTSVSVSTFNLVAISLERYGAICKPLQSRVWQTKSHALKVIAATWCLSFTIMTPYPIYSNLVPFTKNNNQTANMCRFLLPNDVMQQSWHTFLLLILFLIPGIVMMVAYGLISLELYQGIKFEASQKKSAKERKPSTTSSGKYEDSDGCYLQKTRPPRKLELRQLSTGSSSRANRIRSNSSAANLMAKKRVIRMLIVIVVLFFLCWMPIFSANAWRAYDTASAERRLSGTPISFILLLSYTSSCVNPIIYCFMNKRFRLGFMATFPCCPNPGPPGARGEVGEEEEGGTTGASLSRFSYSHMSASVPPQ
C-X-C chemokine receptor type 2 (Homo sapiens), sequence (P25025 whole entry): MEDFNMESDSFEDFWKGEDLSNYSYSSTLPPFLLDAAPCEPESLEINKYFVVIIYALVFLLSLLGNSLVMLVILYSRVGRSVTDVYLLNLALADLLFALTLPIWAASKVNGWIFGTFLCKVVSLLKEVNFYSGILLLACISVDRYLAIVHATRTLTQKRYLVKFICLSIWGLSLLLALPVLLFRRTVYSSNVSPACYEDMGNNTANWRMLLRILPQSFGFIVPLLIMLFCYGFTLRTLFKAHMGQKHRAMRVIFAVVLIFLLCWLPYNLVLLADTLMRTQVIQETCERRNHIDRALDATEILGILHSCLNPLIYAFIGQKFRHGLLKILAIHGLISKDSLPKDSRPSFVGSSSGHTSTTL
Transient receptor potential cation channel subfamily V member 4 (Homo sapiens), sequence (Q9HBA0 whole entry): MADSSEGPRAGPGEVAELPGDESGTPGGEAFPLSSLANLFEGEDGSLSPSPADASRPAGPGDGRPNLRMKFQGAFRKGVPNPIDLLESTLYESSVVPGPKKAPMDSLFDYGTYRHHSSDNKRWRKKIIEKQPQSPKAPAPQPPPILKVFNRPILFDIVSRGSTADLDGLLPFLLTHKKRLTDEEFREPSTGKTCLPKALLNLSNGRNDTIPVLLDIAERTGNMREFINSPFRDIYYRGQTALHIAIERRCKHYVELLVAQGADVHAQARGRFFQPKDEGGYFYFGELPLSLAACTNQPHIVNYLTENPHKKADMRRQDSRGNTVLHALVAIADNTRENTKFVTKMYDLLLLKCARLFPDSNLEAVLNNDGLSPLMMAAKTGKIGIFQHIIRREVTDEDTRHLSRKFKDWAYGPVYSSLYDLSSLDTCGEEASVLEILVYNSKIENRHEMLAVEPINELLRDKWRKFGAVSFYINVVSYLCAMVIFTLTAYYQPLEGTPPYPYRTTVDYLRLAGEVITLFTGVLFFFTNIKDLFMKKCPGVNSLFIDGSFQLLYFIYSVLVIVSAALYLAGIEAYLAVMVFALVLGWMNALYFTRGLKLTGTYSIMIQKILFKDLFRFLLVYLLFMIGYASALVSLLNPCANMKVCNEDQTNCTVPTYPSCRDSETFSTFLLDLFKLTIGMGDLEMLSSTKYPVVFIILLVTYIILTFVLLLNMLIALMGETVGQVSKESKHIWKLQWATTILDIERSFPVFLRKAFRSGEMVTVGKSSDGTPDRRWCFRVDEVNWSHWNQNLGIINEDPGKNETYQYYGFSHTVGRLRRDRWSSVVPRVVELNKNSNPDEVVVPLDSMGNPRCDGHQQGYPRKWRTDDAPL
Histamine H1 receptor (Homo sapiens), sequence (P35367 whole entry): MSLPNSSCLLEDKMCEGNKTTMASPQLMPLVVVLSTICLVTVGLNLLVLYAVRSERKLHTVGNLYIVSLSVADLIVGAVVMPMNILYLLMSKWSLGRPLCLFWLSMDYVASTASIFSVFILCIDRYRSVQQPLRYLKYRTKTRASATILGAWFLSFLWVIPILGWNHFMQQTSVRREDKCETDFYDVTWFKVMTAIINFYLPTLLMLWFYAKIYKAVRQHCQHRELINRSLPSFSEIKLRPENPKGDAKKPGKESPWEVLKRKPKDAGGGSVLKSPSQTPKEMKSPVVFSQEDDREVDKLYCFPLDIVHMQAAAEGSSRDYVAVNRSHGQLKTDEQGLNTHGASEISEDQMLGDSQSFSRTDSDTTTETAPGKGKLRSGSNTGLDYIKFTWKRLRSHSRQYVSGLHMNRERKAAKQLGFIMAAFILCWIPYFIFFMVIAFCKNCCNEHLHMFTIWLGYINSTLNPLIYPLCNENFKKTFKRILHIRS
5-hydroxytryptamine receptor 6 (Homo sapiens), sequence (P50406 whole entry): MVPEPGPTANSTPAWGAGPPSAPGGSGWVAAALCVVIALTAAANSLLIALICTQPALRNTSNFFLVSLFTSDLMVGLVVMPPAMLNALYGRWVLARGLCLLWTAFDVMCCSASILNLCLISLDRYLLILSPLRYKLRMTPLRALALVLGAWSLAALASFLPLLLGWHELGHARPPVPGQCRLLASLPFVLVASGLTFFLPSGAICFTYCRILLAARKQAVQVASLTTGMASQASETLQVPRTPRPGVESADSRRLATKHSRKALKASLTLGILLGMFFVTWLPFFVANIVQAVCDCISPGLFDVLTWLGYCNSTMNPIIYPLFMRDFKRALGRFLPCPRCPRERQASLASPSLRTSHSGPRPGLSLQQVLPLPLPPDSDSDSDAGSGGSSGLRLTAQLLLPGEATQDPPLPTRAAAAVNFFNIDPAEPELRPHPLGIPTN

inhibition [1]: inactive | half-life [2]: 36 min | Activity [3]: > 77% | Activity [4]: > 77% | Tmax [5]: 48 min | Papp A→B at 2 h [6]: 44.5 ×10⁻⁶ cm/s | inhibition [7]: inactive | IC50 [8]: 71 nM | efflux ratio at 2 h [9]: 1.3 | Ratio [10]: 0.72 | IC50 [11]: 10 nM | Activity [12]: > 77% | IC90 [13]: 1700 nM | clearance [14]: 41.7 mL/min/kg | Activity [15]: > 77% | inhibition [16]: inactive | IC50 [17]: 20 nM | Activity [18]: > 77% | Activity [19]: > 77% | Activity [20]: > 77% | IC50 [21]: 350 nM | Activity [22]: > 77% | Activity [23]: > 77% | Activity [24]: > 77% | CL free [25]: 150 mL/min/kg
SMILES: Cn1cnc2ncn(Cc3nc(CCc4ccc(Cl)cc4)no3)c(=O)c21
